We go through 53 molecules from PubChem BioAssay AID1665 (Sanford-Burnham Center for Chemical Genomics, 2009).

Among all 190,000 compounds or so, about 590 (0.31%) were called active.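 How the source made its calls: active means nuclear translocation activity above 50% at 5 µM, with a well cell count of 50 or more; inconclusive means wells under 50 cells across six images, flagged as toxic; inactive means the rest.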 The sample as a whole holds a higher share of actives than the screen did.

This test is described as follows: modulators of beta-catenin nuclear translocation, primary screen, imaging, HeLa cells, immunofluorescence, high-content (AID 1665).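 On nuclear translocation activity: plate controls were DMSO negative control for no effect and GSK-3 inhibitor IX positive control for full effect.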 The following applies: at 5 µM; cell count: measured here: cell count, cytotoxicity flag; nuclear translocation activity: stronger effect = higher value. The method in brief: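 Assay system: human HeLa cells, native beta-catenin; doses: 5 µM primary, 0.02–20 µM confirmation; incubation: compound treatment 24 h, 37°C, 5% CO2; technique: fluorescence imaging of beta-catenin antibody stain plus DAPI; measure: % activation, nuclear-to-cytoplasmic median beta-catenin signal ratio per cell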
In the case of `COc1ccc(C(C(=O)NC(C)(C)C)N(C(=O)Cn2nnc3ccccc32)c2ccc(C(C)=O)cc2)cc1O` (stereo unspecified), the cell count turned out to be 1370 cells and the nuclear translocation activity is -1% (inactive).

Regarding `CSc1ccc(NC(=O)/C=C/C(=O)O)cc1`, the cell count was found to be 1010 cells and the nuclear translocation activity is 2.1% (inactive).

Take `O=C(O)/C=C/c1ccc2c(c1)OCCO2`: the cell count stood at 1430 cells and the nuclear translocation activity is -1.2% (inactive).

Take `Cc1cc(C(=O)N/N=C/c2ccccc2[N+](=O)[O-])c(C)o1`: the cell count was found to be 1070 cells and the nuclear translocation activity was -0.2% (inactive).

For the molecule `COCCNC(=S)N1CCN(C)CC1`, the cell count is 1380 cells and the nuclear translocation activity was -0.3% (inactive).

In the case of `Nc1nonc1-c1nc2ccccc2n1Cc1ccc(F)cc1`, the cell count worked out at 778 cells and the nuclear translocation activity is -0.5% (inactive).

For the molecule `Nc1ccc2nn(-c3ccc(Cl)cc3)nc2c1`, the cell count was 1360 cells and the nuclear translocation activity was 1% (inactive).

Take `CN(NC(=O)c1ccccc1)c1nc2ccccc2nc1C(F)(F)F`: the cell count amounted to 965 cells and the nuclear translocation activity is 6.3% (inactive).

In the case of `COc1ccc(OCC(=O)NNC(=O)c2cccc(C)c2)cc1`, the cell count was found to be 1060 cells and the nuclear translocation activity is -0.2% (inactive).

In the case of `CCN(CC)CCCN=Cc1c(O)n(-c2ccc(C)cc2)c(=O)c2ccccc12`, the cell count was determined as 1350 cells and the nuclear translocation activity is -0.1% (inactive).

With `O=[N+]([O-])c1ccc2nc(-c3ccccn3)[nH]c2c1`, the cell count was 1380 cells and the nuclear translocation activity is -0.1% (inactive).

Take `Cc1cc(C)cc(OCC(=O)O/N=C(\N)Cc2ccc([N+](=O)[O-])cc2)c1`: the cell count came to 1030 cells and the nuclear translocation activity was -2.4% (inactive).

In the case of `COc1ccc(Cc2nnc(NC(=O)c3cc(OC)c(OC)c(OC)c3)s2)cc1OC`, the cell count came to 371 cells and the nuclear translocation activity is 53.4% (active).

For the molecule `Nc1c(N(CCO)C(=O)C2CCCCC2)c(=O)[nH]c(=O)n1Cc1ccccc1`, the cell count came out at 1350 cells and the nuclear translocation activity is 0.2% (inactive).

Regarding `CCCC(=O)Nc1ccc2c(c1)nc(CCNC(=O)c1ccco1)n2C`, the cell count came to 1400 cells and the nuclear translocation activity is -1.3% (inactive).

With `COc1ccc(C(=O)NN(C)c2nc(-c3ccccc3)cc(C)c2S(C)(=O)=O)cc1`, the cell count is 1220 cells and the nuclear translocation activity was -2.1% (inactive).

For the molecule `Cc1cc(C(=O)NNS(=O)(=O)c2ccccc2C(F)(F)F)nn1C(C)(C)C`, the cell count stood at 1120 cells and the nuclear translocation activity is -2.9% (inactive).

As to `C=CCOC(=O)C1=C(C)NC(SCC(=O)OCC)=C(C#N)C1c1ccc(C)cc1` (stereo unspecified), the cell count worked out at 1350 cells and the nuclear translocation activity is 0.1% (inactive).

As to `O=C(NC1=NCCS1)c1ccc(Cl)s1`, the cell count came out at 998 cells and the nuclear translocation activity was 1.4% (inactive).

Consider `COc1ccc(CCNC(=O)C(=O)Nc2ccc3nc4n(c(=O)c3c2)CCCCC4)cc1OC`, for which the cell count was 1400 cells and the nuclear translocation activity is 0.2% (inactive).

For `Cc1ccc(S(=O)(=O)C2(S(=O)(=O)c3ccc(C)cc3)CCCC2)cc1`, the cell count stood at 297 cells and the nuclear translocation activity is 67.3% (active).

Regarding `COc1ccc(N2C(=O)c3ccccc3NC2c2ccc(OC)c(CN3CCOCC3)c2)cc1` (stereo unspecified), the cell count came to 1290 cells and the nuclear translocation activity is 0.6% (inactive).

Turning to `O=C(CSc1nnc(SCc2ccc(F)cc2)s1)Nc1ccc(C(=O)O)cc1`, the cell count is 1300 cells and the nuclear translocation activity is -1% (inactive).

Consider `O=C(Nc1ccc(S(=O)(=O)N2CCOCC2)cc1)c1ccc2ncsc2c1`, for which the cell count was 1420 cells and the nuclear translocation activity was -1.2% (inactive).

Take `Cc1ccc(CCC(=O)Nc2ncc(Cc3cc(Cl)ccc3Cl)s2)o1`: the cell count turned out to be 142 cells and the nuclear translocation activity was 73.2% (active).

Take `CCOc1ccc(/C(O)=C2\C(=O)C(=O)N(c3ccc(OC)cc3)C2c2ccccc2[N+](=O)[O-])cc1` (stereo unspecified): the cell count worked out at 1260 cells and the nuclear translocation activity is -0.5% (inactive).

`COc1c(N2CCN(C(=S)Nc3ccccc3F)C(C)C2)c(F)cc2c(=O)c(C(=O)O)cn(C3CC3)c12` (stereo unspecified): the cell count is 1380 cells and the nuclear translocation activity was 0.4% (inactive).

Turning to `CC(C)Sc1nnc([C@H](Cc2ccccc2)NC(=O)OC(C)(C)C)o1`, the cell count was determined as 1410 cells and the nuclear translocation activity was 0.4% (inactive).

Consider `Cc1ccc2c(C)c(C(=O)N3CCC(N4CCC(C(=O)NC5CC5)CC4)CC3)oc2c1`, for which the cell count came out at 1360 cells and the nuclear translocation activity was 1.4% (inactive).

Turning to `COc1ccc(-c2cc(C(=O)NCc3ccco3)no2)cc1OC`, the cell count stood at 1220 cells and the nuclear translocation activity is -1.7% (inactive).

Consider `Cc1cc(C(=O)NCCc2ccc(Cl)cc2)n(-c2ccccc2)n1`, for which the cell count was determined as 1320 cells and the nuclear translocation activity was -0.3% (inactive).

As for `CCOC(=O)c1cc(NC(=O)c2cccnc2)cc(C(=O)OCC)c1`, the cell count stood at 1120 cells and the nuclear translocation activity was 0.3% (inactive).

On to `Cc1ccc(N=C2NC(=O)/C(=C/C=C/c3ccco3)S2)cc1C`, for which the cell count is 321 cells and the nuclear translocation activity was 58.6% (active).

With `O=C(Nc1nnc(Cc2ccc(Cl)cc2)s1)c1ccncc1`, the cell count stood at 1270 cells and the nuclear translocation activity was 1% (inactive).

As for `C/C(=N\NC(=O)c1cccnc1)c1ccc(-c2ccccc2)cc1`, the cell count came out at 1160 cells and the nuclear translocation activity is -0.7% (inactive).

For the molecule `C=CCNC(=S)N1CCc2[nH]c3ccccc3c2C1`, the cell count was found to be 1340 cells and the nuclear translocation activity is 0.9% (inactive).

`COc1ccc(C)c(Cn2c(-c3nonc3N)nc3ccccc32)c1`: the cell count was determined as 720 cells and the nuclear translocation activity was 101% (active).

Regarding `Cc1cc(C)n(-c2nc(C(F)(F)F)nc3ccccc23)n1`, the cell count is 998 cells and the nuclear translocation activity was 0% (inactive).

Consider `Cc1cnc(NC(=O)CSc2nnc(-c3ccc(Cl)cc3Cl)n2N)s1`, for which the cell count is 1100 cells and the nuclear translocation activity was -0.9% (inactive).

On to `O=C(NCc1ccco1)C1CCCN1S(=O)(=O)c1ccccc1C(F)(F)F` (stereo unspecified), for which the cell count stood at 1300 cells and the nuclear translocation activity was -0.6% (inactive).

Consider `O=C(NCC1CCCO1)c1cc(-c2ccccc2)nc2ccccc12` (stereo unspecified), for which the cell count is 1120 cells and the nuclear translocation activity is -2% (inactive).

On to `Nc1ccc(C(=O)OCC(=O)NC2CCS(=O)(=O)C2)cc1[N+](=O)[O-]` (stereo unspecified), for which the cell count came to 1260 cells and the nuclear translocation activity was -3.1% (inactive).

In the case of `CCc1nc2sc3c(Cl)ncnc3c2c2c1CCCC2`, the cell count was 1350 cells and the nuclear translocation activity was -1.6% (inactive).

As for `Cc1cc(CO)nn1-c1ccc([N+](=O)[O-])cc1`, the cell count was 1190 cells and the nuclear translocation activity was -2.5% (inactive).

`Cc1cc(N/N=C\c2ccc(Br)cc2)nc(-n2nc(C)cc2C)n1`: the cell count came to 1430 cells and the nuclear translocation activity was -1.3% (inactive).

For `COc1ccc(CCN2C(=O)N(c3ccc(OC)cc3)C(=O)C2CC(=O)Nc2ccc(OC)cc2)cc1` (stereo unspecified), the cell count was determined as 1360 cells and the nuclear translocation activity was -0.8% (inactive).

Regarding `COc1cc(OC)cc(/C(N)=N/O)c1`, the cell count worked out at 1310 cells and the nuclear translocation activity is 0.5% (inactive).

In the case of `COc1ccc2c(CC(=O)OCC(=O)NC(N)=O)coc2c1`, the cell count was determined as 1100 cells and the nuclear translocation activity was -0.9% (inactive).

`NC(=O)N/N=C\c1cccs1`: the cell count amounted to 1280 cells and the nuclear translocation activity was 0.1% (inactive).

On to `COc1ccc(Cl)cc1C(=O)NNC(=O)c1nc2nc(C)cc(C)n2n1`, for which the cell count turned out to be 1330 cells and the nuclear translocation activity is 1.2% (inactive).

Consider `CC(/C=C/C1(O)C(C)CC(=O)CC1(C)C)OC1OC(CO)C(O)C(O)C1O` (stereo unspecified), for which the cell count is 1080 cells and the nuclear translocation activity is -3% (inactive).

For the molecule `Cc1cc(C)nc(SCc2cn3c(C)cc(C)nc3n2)n1`, the cell count was 1340 cells and the nuclear translocation activity was -0.4% (inactive).

Regarding `Cc1[nH]n(-c2ccccc2)c(=O)c1N=Nc1ccccc1C(=O)N1CCCCC1`, the cell count came out at 1360 cells and the nuclear translocation activity is 0.5% (inactive).
